Source: PubChem BioAssay (several laboratories)
In the library only some 9.2% were active in any assay of this set; here they are far more common.
Lmaj promast: Leishmania major promastigote growth inhibition. Leishmania major promastigotes, resazurin fluorescence viability. inhibition, % at 10 µM. 200,000 compounds, 9% hits. AID 1063; in the data active = inhibition above about 50%;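 also: promastigotes grown with compound for 44 hours at 28 °C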
Dynein cargo inh: dynein cargo transport inhibition; 220,000 compounds, 0.47% hits; z-score, hits read low; AID 1381; 3617.4 mouse cells, GR-EGFP nuclear translocation imaging; test concentration mostly 20 µM; stimulated with dexamethasone, 1 µM; stronger effect = lower value;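 active = plate z-score of nuclear minus cytoplasmic receptor signal below a set negative limit, without overly bright fluorescence or cell loss, cut at about -3.5 in these data, passing the limit was not always enough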;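 also: z-score of nuclear minus cytoplasmic ring GR-EGFP intensity difference per well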
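Schedule: 48 h induction, then 1 h compound, then 30 min agonist, 37 °C. Buffer or medium: tetracycline-free induction medium containing charcoal-stripped FBS. Reagent: 1.0 µM final dexamethasone stimulus. Evaluation: nuclear versus cytoplasmic GR-EGFP signal, averaged per well. Signal: high-content fluorescence imaging after fixation.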
PTEN del growth: PTEN-deleted cell growth suppression; HCT116 PTEN-null viability, CellTiter-Glo, 60 h; stronger effect = lower value; viability, % at 10 µM; 140,000 compounds, 1.2% hits;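 active = viability at or below a set limit, 4 SD under the median of all tested compounds, cut at about 3.7% in these data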;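 also: PTEN knockout HCT116 line with beta catenin targeted HCT116 as companion control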
Autophagy HCS: modulators of autophagy. calls only at 10 µM (by protocol). 190,000 compounds, 0.98% hits. AID 463193. MEF GFP-LC3 puncta imaging; test concentration mostly 10 µM;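 active = percentage of spot-positive cells more than 3 SD above its plate mean, without a fluorescence outlier flag or 80% toxicity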;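 also: spot-positive cell cutoff set from DMSO-treated cells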
bCat KO growth: beta-catenin-lacking colon tumor cell growth suppression. HCT116 beta-catenin knockout viability, CellTiter-Glo, 60 h; stronger effect = lower value. viability, % at 10 µM. 140,000 compounds, 1.5% hits;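 active = viability at or under a set limit, the compound median less 4 SD, cut at about 6% in these data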;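 also: 0% = Hyamine 1622 control at 20 µM and 100% = untreated cell control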
Starred values were filed as active, the others as inactive; i = inactive; / = not tested or not shown; + = active, no number.

SMILES | Lmaj promast | Dynein cargo inh | PTEN del growth | Autophagy HCS | bCat KO growth
CCc1ccc(OCC(=O)NC(NC(=S)Nc2ccccc2)C(Cl)(Cl)Cl)cc1 (stereo not drawn) | 44 | -0.12 | 8 | i | 2.4*
CCCc1[nH]nc2c1C(c1ccccc1OC)C(C#N)=C(N)O2 (stereo not drawn) | 18 | -0.43 | 97 | i | 93
Cc1cccnc1NC(=O)c1ccc([N+](=O)[O-])o1 | 77* | -0.45 | 45 | i | 56
COc1ccc(C(=O)O)cc1S(=O)(=O)N(CCc1ccccc1)Cc1ccccc1 | / | 0.46 | / | / | /
CCCCN(CCCC)S(=O)(=O)c1ccc(NC(=O)c2ccc([N+](=O)[O-])cc2Cl)cc1 | 100* | 1.9 | 7 | i | 16
CCNc1nc(NCC)nc(N(CC)C(N)=S)n1 | / | 0.79 | / | / | /
NC(=O)c1cc2cc([N+](=O)[O-])ccc2oc1=O | -2 | -0.068 | / | i | /
CN(C)S(=O)(=O)c1cccc(NC(=O)COC(=O)c2cccn2C)c1 | -3 | 0.71 | / | i | /
Cc1cc(C)cc(N(CC(=O)NCCSCc2ccccc2)S(C)(=O)=O)c1 | 5 | 0.35 | / | i | /
COc1ccc(-c2cc(=O)[nH]c(=O)[nH]2)cc1 | -3 | 1.1 | 101 | i | 96
Clc1ccc(-n2cc(COCc3ccccc3)nn2)cc1 | -6 | -0.91 | / | i | /
CCOc1ccc(NC(=O)c2ccccc2NS(=O)(=O)c2ccc(F)cc2)c([N+](=O)[O-])c1 | 71* | 0.95 | 71 | i | 72
CCN1C(=O)/C(=C2/Sc3ccc(OC)cc3N2C)SC1=Nc1cccc(O)c1 | 99* | 0.062 | 73 | i | 72
CC1=NNC(=O)/C1=C\c1cn(-c2ccccc2)nc1-c1ccc(F)cc1 | 100* | -1.5 | / | i | /
O=C(CN1C(=O)c2cccc3cccc(c23)C1=O)N1CCN(Cc2ccc3c(c2)OCO3)CC1 | 18 | 2 | 88 | i | 76
CCCn1c(C)cc(C(=O)COc2ccc(S(=O)(=O)N(CC)CC)cc2[N+](=O)[O-])c1C | 84* | -0.23 | 14 | i | 14
CCc1c(C)nc2cc(-c3ccc(OC)c(OC)c3)nn2c1NCC1CC1 | 101* | 0.22 | 4 | i | 6
Cc1noc(C)c1COC(=O)c1cnc(Cl)c(Cl)c1 | 7 | -0.097 | / | i | /
c1cc(C2CCN(Cc3nc(-c4ccc5c(c4)OCO5)no3)CC2)ccn1 | 95* | -0.22 | / | i | /
COc1ccc(CC(=O)NNC(=O)c2cccnc2)cc1OC | -5 | 0.23 | / | i | /
Cc1cc(F)ccc1S(=O)(=O)Nc1ccccc1C(=O)Nc1ccccc1-c1nc2ccccc2[nH]1 | 42 | 0.71 | 4 | i | 3.7*
CCOC(=O)c1ccc(S(=O)(=O)n2c(CN3CCCCC3)nc3ccccc32)cc1 | 52* | -0.64 | 88 | i | 80
CC(=O)Nc1sc2c(c1C#N)CCCCC2 | -12 | 0.68 | 90 | i | 91
CCOc1ccccc1NC(=O)C(OC(=O)C1CC1)c1ccccc1 (stereo not drawn) | / | -0.23 | / | / | /
COc1ccc(C(NC(N)=O)c2ccccc2)cc1 (stereo not drawn) | -1 | -0.49 | 89 | i | 109
SMILES | Lmaj promast | Dynein cargo inh | PTEN del growth | Autophagy HCS | bCat KO growth
Cc1ccc(NC(=O)c2ccc([N+](=O)[O-])o2)c(C)c1 | 94* | -0.23 | / | i | /
CCC(CC)c1nnc(NC(=O)CCNC(=O)c2ccccc2Cl)s1 | -2 | 0.08 | / | i | /
CN(c1ccc(OCC(=O)Nc2nc(-c3ccccc3)cs2)cc1)S(=O)(=O)c1ccc(F)cc1 | 97* | -0.45 | 58 | i | 59
C[N+]1(CCOC(=O)C2(c3ccccc3)CCCC2)CCCCC1 | -2 | -0.56 | / | i | /
Cn1c(=O)c2c3c(sc2n2c(SCC(N)=O)nnc12)CC(C(C)(C)C)CC3 (stereo not drawn) | 48 | 1.4 | 5 | i | 1.4*
O=[N+]([O-])c1ccc(N/N=C2/CCCCC2c2ccccn2)cc1 (stereo not drawn) | 98* | -0.49 | 92 | i | 93
CCN1CCN(c2nc3c(C)cccn3c(=O)c2/C=C(\C#N)S(=O)(=O)c2ccc(Cl)cc2)CC1 | / | -0.16 | / | / | /
COc1ccc2[nH]c(C)c(CCNC(=S)Nc3cccc(C)c3)c2c1 | 19 | 0.31 | 69 | i | 56
COC(=O)CSc1nnc(-c2ccccn2)n1N | / | 0.13 | / | / | /
Cc1ccc(NC(=S)NC2CC3CCC(C2)N3Cc2ccco2)c(C)c1 (stereo not drawn) | 89* | -0.59 | 85 | i | 67
CCN1CCN(c2ccc(NC(=O)CCc3c(C)nc4c(-c5ccc(F)cc5)c(C)nn4c3C)cc2)CC1 | 99* | -0.47 | / | i | /
Cc1ccc(Oc2ccc(Cl)cc2NC(=O)c2ccc(F)cc2F)cc1 | 58* | -0.96 | 86 | i | 87
O=[N+]([O-])c1cccc(-c2c[n+]3c(n2-c2ccccc2)SCC3)c1 | 18 | -0.15 | / | i | /
Cc1nc(NC(=O)c2ccccc2)sc1-c1csc(Nc2cccc(F)c2)n1 | 30 | 0.23 | 57 | i | 71
Cc1ccc2c(c1)c1cccc3c1n2CCN3CCC(N)=O | 10 | 0.83 | 61 | i | 73
FC(F)(F)c1ccc2c(c1)NCC1CCCN21 (stereo not drawn) | 5 | 0.52 | / | + | /
Cc1ccc(C)c(OCCOCCN2CC(C)OC(C)C2)c1C (stereo not drawn) | 91* | -0.17 | 80 | i | 76
CCn1c2ccccc2c2cc(NC(=O)CSc3nnc(-c4cccc(C)c4)o3)ccc21 | 92* | 0.18 | 26 | i | 25
CC(C)CN(C(=O)c1nn(C)c(=O)c2ccccc12)c1nc2ccccc2s1 | 52* | 0.18 | 79 | i | 69
CCOC(=O)/C(=N\Nc1ccc(C(C)=O)cc1)c1csc(Nc2ccccc2)n1 | -4 | -0.7 | 86 | + | 91
CCOC(=O)C1=NOC2COC3(CCN(c4ncccn4)CC3)OCC12 (stereo not drawn) | -7 | -0.45 | / | i | /
CCOC(=O)N1CCN(S(=O)(=O)c2ccc(C(=O)NNc3nc4ccc(Cl)cc4s3)cc2)CC1 | -12 | -0.15 | 3.6* | i | 4.4*
O=c1c2c(ncn2C2CCCC2)n(Cc2ccccc2)c(=O)n1CCOc1ccccc1 | 4 | -0.77 | 79 | i | 81
O=S(=O)(c1ccc(Cl)cc1)N1CCN(C(=S)Nc2ccc(F)c(Cl)c2)CC1 | 17 | -0.35 | 63 | i | 76
COc1cc(OC)cc(-c2cc3nc(C)c(CCC(=O)NC(C)CCc4ccco4)c(C)n3n2)c1 (stereo not drawn) | 100* | 1 | 51 | i | 52
SMILES | Lmaj promast | Dynein cargo inh | PTEN del growth | Autophagy HCS | bCat KO growth
O=C(c1ccccc1)N1CCN(CC2CC=CCC2)CC1 (stereo not drawn) | 70* | 0.05 | 98 | i | 92
COc1ccc2nc3sc(C(=O)NCc4cccs4)c(N)c3cc2c1 | 6 | -0.098 | 85 | + | 76
Cc1ccc(N(CC(O)Cn2nc(C)cc2C)S(=O)(=O)c2ccc3ccccc3c2)cc1 (stereo not drawn) | 76* | 0.084 | 76 | i | 81
CCc1ccc(NC(=S)NC2CC3CCCC(C2)N3Cc2cccs2)cc1 (stereo not drawn) | 91* | -0.46 | 41 | i | 37
Cc1ccc(S(=O)(=O)Nc2cccc3cccnc23)cc1 | 100* | 0.47 | 1.6* | + | 1.6*
O=C(Nc1nnc(-c2cccs2)o1)c1ccc(S(=O)(=O)N2CCOCC2)cc1 | 28 | 0.24 | / | i | /
